Activity calls are given as the source filed them. The rule behind the calls is not given here.
How the values were obtained:
[1] = target: Platelet-derived growth factor receptor beta (Homo sapiens, UniProt P09619); experiment: Inhibition of PDGF-BB-induced PDGFR beta phosphorylation in human SF539 cells overexpressing PDGFR beta pretreated for 60 mins prior to PDGF-BB addition measured after 10 mins by phosphotyrosine ELISA cytoblot analysis; type: cell-based, SF-539
[2] = target: T1, Vascular endothelial growth factor receptor 1 (Homo sapiens, UniProt P17948); experiment: Ratio of compound IC50 to CB676475 IC50 for VEGF-induced VEGFR1 phosphorylation in human A498 cells overexpressing Flt-1 by phosphotyrosine ELISA cytoblot analysis; type: cell-based
T1 sequence (P17948 whole entry): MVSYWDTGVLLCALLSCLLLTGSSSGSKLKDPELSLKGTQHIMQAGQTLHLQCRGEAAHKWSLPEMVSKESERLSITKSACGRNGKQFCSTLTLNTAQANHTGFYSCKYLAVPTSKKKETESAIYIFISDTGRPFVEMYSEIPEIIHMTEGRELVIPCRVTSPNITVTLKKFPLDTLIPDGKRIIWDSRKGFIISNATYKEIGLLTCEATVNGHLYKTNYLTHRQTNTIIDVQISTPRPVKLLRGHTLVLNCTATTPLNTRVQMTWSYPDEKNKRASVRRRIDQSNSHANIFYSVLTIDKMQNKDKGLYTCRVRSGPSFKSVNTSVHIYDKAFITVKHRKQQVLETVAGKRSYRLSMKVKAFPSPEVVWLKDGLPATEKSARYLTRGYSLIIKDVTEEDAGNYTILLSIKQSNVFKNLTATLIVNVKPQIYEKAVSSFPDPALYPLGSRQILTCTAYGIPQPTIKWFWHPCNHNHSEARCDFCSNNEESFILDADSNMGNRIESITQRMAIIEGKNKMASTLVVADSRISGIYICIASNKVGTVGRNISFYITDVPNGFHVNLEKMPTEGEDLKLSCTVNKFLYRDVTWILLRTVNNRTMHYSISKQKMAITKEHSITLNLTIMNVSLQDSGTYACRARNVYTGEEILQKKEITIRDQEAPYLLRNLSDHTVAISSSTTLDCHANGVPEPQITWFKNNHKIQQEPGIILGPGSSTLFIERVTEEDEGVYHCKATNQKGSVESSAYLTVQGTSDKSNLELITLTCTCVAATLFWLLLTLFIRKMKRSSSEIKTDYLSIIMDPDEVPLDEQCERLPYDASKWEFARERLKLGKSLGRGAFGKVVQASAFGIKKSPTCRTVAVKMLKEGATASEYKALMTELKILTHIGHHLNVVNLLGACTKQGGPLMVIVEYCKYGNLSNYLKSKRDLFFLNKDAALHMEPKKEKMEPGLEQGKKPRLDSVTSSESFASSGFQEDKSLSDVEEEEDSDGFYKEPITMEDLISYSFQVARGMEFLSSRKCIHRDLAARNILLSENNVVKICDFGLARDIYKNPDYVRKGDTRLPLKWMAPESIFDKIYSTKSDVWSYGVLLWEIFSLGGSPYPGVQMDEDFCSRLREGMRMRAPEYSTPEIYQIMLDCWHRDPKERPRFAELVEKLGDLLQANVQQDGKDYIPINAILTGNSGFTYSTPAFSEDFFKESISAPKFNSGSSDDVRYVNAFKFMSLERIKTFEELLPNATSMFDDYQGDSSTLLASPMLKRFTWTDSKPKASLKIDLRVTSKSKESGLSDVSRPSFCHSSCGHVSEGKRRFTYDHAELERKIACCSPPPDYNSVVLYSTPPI
How it was run: (§1)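 Cells at 60–75% confluence serum-starved 18 h, then pretreated 60 min with serial compound dilutions starting at 10 before growth factor stimulation. Cells fixed 30 min at 60 °C, then 70% ethanol 30 min, blocked with 1% BSA in TBS 1 h, HRP-anti-phosphotyrosine overnight, luminol ELISA substrate; light emission imaged.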

[3] = target: T2, Vascular endothelial growth factor receptor 2 (Homo sapiens, UniProt P35968); type: cell-based, U-251
T2 sequence (P35968 whole entry): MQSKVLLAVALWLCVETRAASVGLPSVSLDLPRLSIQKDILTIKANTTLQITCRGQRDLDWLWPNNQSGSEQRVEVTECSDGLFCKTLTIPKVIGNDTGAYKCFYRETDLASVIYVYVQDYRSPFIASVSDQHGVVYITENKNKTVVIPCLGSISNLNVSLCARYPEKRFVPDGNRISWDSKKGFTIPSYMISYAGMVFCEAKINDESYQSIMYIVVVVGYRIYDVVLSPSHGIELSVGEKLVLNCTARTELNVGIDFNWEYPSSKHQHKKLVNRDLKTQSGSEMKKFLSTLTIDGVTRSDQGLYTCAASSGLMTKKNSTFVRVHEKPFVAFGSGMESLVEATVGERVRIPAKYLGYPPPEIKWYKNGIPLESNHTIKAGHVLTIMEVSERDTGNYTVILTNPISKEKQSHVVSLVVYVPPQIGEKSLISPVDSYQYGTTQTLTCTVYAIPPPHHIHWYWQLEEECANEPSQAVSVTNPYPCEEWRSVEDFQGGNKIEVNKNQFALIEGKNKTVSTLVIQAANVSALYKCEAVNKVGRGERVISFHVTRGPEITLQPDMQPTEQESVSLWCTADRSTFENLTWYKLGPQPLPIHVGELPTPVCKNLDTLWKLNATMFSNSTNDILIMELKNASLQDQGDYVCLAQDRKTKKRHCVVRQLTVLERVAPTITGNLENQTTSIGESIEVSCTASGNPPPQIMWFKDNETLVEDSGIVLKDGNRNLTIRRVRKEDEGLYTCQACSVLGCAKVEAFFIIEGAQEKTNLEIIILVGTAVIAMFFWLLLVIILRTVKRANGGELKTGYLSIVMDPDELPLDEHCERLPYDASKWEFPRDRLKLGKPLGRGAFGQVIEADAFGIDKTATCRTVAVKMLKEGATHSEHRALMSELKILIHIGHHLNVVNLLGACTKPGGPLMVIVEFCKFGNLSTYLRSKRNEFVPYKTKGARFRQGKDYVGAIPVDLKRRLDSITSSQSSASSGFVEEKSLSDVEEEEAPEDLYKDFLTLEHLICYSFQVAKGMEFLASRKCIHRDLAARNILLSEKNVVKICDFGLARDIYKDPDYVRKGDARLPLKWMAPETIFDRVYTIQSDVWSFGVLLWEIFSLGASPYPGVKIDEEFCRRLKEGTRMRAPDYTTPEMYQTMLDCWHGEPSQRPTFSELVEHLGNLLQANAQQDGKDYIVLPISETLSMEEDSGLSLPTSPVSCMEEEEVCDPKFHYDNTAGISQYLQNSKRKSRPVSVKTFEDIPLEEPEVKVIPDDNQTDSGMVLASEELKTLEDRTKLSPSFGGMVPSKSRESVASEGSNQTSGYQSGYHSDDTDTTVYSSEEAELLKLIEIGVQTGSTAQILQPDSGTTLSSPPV

[4] = target: T1, Vascular endothelial growth factor receptor 1; experiment: Inhibition of VEGF-induced VEGFR1 phosphorylation in human A498 cells overexpressing Flt-1 pretreated for 60 mins prior to VEGF addition measured after 10 mins by phosphotyrosine ELISA cytoblot analysis; type: cell-based
Chorioallantoic membrane [5] = experiment: Inhibition of VEGF165/bFGF-induced angiogenesis in chicken chorioallantoic membrane assessed a s decrease in number of vessels formed treated 8 hrs after VEGF/bFGF addition measured after 48 hrs by dissecting microscopic analysis; type: functional; details: Gallus gallus
[6] = target: Epidermal growth factor receptor (Homo sapiens, UniProt P00533); type: cell-based, A-431;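 also: EGF-stimulated EGFR phosphorylation in human A431 cells, compound preincubation 60 min before EGF, phosphotyrosine ELISA cytoblot read 10 min after stimulation, inhibition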
Sequence of Epidermal growth factor receptor (P00533 whole entry): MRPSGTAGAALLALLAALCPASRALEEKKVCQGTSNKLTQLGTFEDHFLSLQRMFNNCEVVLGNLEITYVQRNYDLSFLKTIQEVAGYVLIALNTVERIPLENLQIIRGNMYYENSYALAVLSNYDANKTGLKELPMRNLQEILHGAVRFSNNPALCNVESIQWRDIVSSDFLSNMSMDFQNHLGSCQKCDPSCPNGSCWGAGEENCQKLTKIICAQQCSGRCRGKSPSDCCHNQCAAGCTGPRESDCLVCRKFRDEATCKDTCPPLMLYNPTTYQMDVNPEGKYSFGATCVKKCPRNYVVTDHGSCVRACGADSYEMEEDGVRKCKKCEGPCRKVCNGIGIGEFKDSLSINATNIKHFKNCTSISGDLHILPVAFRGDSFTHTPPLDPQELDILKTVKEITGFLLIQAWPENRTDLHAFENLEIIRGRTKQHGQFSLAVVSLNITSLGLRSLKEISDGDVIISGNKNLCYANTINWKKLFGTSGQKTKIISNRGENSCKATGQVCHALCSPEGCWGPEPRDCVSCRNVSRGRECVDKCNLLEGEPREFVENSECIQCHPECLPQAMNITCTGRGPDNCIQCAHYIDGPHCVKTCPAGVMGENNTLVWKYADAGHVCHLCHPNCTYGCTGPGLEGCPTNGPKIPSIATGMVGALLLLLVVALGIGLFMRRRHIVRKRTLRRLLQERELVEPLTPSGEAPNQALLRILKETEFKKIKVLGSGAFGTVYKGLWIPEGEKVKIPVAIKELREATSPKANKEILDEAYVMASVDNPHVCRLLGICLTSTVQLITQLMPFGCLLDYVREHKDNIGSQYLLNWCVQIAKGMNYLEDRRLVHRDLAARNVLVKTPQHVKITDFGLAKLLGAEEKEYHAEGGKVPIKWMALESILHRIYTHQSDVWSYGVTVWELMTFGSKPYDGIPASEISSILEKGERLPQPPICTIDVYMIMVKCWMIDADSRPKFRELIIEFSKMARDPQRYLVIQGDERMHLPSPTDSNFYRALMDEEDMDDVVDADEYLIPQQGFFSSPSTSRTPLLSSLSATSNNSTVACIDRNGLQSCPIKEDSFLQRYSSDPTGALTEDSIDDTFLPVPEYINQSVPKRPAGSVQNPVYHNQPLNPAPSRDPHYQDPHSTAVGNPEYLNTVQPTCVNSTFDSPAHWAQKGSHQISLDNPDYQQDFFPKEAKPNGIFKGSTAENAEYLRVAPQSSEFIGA

A-431 [7] = experiment: Cytotoxicity against human A431 cells overexpressing EGFR assessed as inhibition of cell proliferation treated for 12 hrs measured after 36 hrs by CYQUANT dye based assay; type: functional
A-431 [8] = experiment: Ratio of cisplatin IC50 to compound IC50 for human A431 cells overexpressing EGFR by CYQUANT dye based assay
B16-F10 [9] = experiment: Antimetastatic activity against GFP-tagged mouse B16F10 cells isografted into syngeneic athymic Ncr nu/nu mouse assessed as decrease in number of B16F10 lung metastases at 10 mg/kg, ip administered twice weekly starting from day 8 post-tumor inoculation by hematoxylin-eosin staining; type: functional, organism-based; set-up: dose 10 mg/kg
B16-F10 [10] = experiment: Antitumor activity against GFP-tagged mouse B16F10 cells isografted into syngeneic athymic Ncr nu/nu mouse assessed as decrease in tumor volume at 10 mg/kg, ip administered twice weekly starting from day 8 post-tumor inoculation; type: functional, organism-based; set-up: dose 10 mg/kg
How it was run: (§2)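 Mice bearing subcutaneous GFP-tagged B16-F10 tumors; treatment began once most tumors were caliper-measurable (day 8) after random sorting into groups. Dosing 10 mg/kg IP every Monday AM and Thursday PM; sham animals received water. Tumor length, width and depth measured Mon/Wed/Fri; volume = L×W×D; growth rate by linear regression. n = 7–10.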

B16-F10 [11] = experiment: Antiangiogenic activity against GFP-tagged mouse B16F10 cells isografted into syngeneic athymic Ncr nu/nu mouse assessed as decrease in vascular density at 10 mg/kg, ip administered twice weekly starting from day 8 post-tumor inoculation; type: functional, organism-based; set-up: dose 10 mg/kg
B16-F10 [12] = experiment: Antitumor activity against GFP-tagged mouse B16F10 cells isografted into syngeneic athymic Ncr nu/nu mouse assessed as decrease in tumor growth rate at 10 mg/kg, ip administered twice weekly starting from day 8 post-tumor inoculation; type: functional, organism-based; set-up: dose 10 mg/kg; how it was run: as §2
Mus musculus [13] = experiment: Toxicity in Ncr nu/nu mouse assessed as body weight loss at 7.5 to 10 mg/kg, ip administered twice weekly measured for 6 weeks by whole animal toxicity assay; type: organism-based; set-up: dose 7.5-10 mg/kg, route intraperitoneal; details: in vivo, 1008 h
B16-F10 [14] = experiment: Antiangiogenic activity against GFP-tagged mouse B16F10 cells isografted into syngeneic athymic Ncr nu/nu mouse assessed as decrease in vascular density at […], ip administered twice weekly starting from day 8 post-tumor inoculation; type: functional, organism-based
Mus musculus [15] = experiment: Toxicity in Ncr nu/nu mouse assessed as body weight loss at 15 to 20 mg/kg, ip administered twice weekly measured for 6 weeks by whole animal toxicity assay; type: organism-based; set-up: dose 15-20 mg/kg, route intraperitoneal; details: in vivo, 1008 h
[16] = Toxicity in ip dosed Ncr nu/nu mouse assessed as maximum tolerated dose administered twice weekly by whole animal toxicity assay; type: organism-based; details: in vivo
Mus musculus [17] = experiment: Toxicity in Ncr nu/nu mouse assessed as body weight loss at […], ip administered twice weekly measured for 6 weeks by whole animal toxicity assay; type: organism-based; details: in vivo, 1008 h
B16-F10 [18] = experiment: Antimetastatic activity against GFP-tagged mouse B16F10 cells isografted into syngeneic athymic Ncr nu/nu mouse assessed as decrease in number of B16F10 lung metastases at […], ip administered twice weekly starting from day 8 post-tumor inoculation by hematoxylin-eosin staining; type: functional, organism-based
B16-F10 [19] = experiment: Antitumor activity against GFP-tagged mouse B16F10 cells isografted into syngeneic athymic Ncr nu/nu mouse assessed as decrease in tumor growth rate at […], ip administered twice weekly starting from day 8 post-tumor inoculation; type: functional, organism-based
B16-F10 [20] = experiment: Antitumor activity against GFP-tagged mouse B16F10 cells isografted into syngeneic athymic Ncr nu/nu mouse assessed as decrease in tumor volume at […], ip administered twice weekly starting from day 8 post-tumor inoculation; type: functional, organism-based
[21] = target: T2, Vascular endothelial growth factor receptor 2; experiment: Ratio of compound IC50 to semaxanib IC50 for VEGF-induced VEGFR2 phosphorylation in human U251 cells overexpressing Flk-1 by phosphotyrosine ELISA cytoblot analysis; type: cell-based; details: U-251; how it was run: as §1
Chorioallantoic membrane [22] = experiment: Ratio of semaxanib IC50 to compound IC50 for VEGF165/bFGF-induced angiogenesis in chicken chorioallantoic membrane by dissecting microscopic analysis; type: functional; details: Gallus gallus
Chorioallantoic membrane [23] = experiment: Ratio of compound IC50 to semaxanib IC50 for VEGF165/bFGF-induced angiogenesis in chicken chorioallantoic membrane by dissecting microscopic analysis; type: functional; details: Gallus gallus

Sequence of Platelet-derived growth factor receptor beta (P09619 whole entry): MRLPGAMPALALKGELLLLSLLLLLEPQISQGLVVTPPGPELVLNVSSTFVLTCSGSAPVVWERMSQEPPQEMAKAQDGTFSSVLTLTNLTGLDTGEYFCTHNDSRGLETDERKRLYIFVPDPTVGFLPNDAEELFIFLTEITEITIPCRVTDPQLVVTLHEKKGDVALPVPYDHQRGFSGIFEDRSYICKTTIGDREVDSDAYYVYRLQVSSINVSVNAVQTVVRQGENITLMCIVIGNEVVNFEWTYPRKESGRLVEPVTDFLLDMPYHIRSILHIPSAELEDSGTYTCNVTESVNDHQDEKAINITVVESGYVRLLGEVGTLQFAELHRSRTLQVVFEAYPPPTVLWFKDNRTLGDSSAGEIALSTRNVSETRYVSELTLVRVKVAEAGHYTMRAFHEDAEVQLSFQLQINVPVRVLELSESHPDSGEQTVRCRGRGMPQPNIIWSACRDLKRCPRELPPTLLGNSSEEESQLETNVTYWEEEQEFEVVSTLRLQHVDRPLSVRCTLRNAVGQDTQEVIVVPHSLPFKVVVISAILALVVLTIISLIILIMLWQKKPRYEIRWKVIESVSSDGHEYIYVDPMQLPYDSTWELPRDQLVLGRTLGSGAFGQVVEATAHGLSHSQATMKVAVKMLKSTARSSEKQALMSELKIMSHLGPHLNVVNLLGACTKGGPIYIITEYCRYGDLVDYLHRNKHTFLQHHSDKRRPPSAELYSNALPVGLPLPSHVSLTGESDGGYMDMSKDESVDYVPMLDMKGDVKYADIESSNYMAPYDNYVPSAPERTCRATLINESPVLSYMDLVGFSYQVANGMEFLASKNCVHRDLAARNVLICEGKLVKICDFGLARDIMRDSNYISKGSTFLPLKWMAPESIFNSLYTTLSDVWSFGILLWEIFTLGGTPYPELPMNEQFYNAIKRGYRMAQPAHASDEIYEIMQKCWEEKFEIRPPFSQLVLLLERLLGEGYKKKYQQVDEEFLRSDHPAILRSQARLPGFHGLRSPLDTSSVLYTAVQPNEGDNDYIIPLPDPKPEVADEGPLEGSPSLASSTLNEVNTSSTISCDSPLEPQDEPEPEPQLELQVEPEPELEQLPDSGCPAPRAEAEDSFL

| IC50 [1] [µM] | Ratio IC50 [2] | IC50 [3] [µM] | IC50 [4] [µM] | IC50 [6] [µM] | Compound | IC50 (Chorioallantoic membrane [5]) [µM] | IC50 (A-431 [7]) [µM] | other results |
| --- | --- | --- | --- | --- | --- | --- | --- | --- |
| > 500 | 5 | 151 | 190 | 26.9 | CC(C)(C)C(=O)Nc1nc(Nc2ccc(F)c(C(F)(F)F)c2)c2cc(CCc3ccccn3)[nH]c2n1 | 8.6 | 1.9 |  |
| 331 | 5 | 43.6 | 103 | 19.9 | C#Cc1cccc(Nc2nc(N)nc3[nH]c(CCc4ccccn4)cc23)c1 | 13.9 | 0.9 | Ratio IC50 (A-431 [8]): 8 |
| > 500 |  | > 200 | > 200 | 111 | Nc1nc(Nc2ccc(F)c(Cl)c2)c2cc(CCc3ccccn3)[nH]c2n1 | 11.3 | 27 |  |
| 13.4 |  | 49.9 | > 50 |  | Nc1nc(Nc2cccc(Br)c2)c2cc(CCc3ccccn3)[nH]c2n1 | 7.23 | 19.6 |  |
| > 500 |  | 124 | > 200 | 15.6 | Nc1nc(Nc2ccc(F)c(C(F)(F)F)c2)c2cc(CCc3ccccn3)[nH]c2n1 | 14 | 3.2 |  |
| > 500 |  | 16.7 | > 200 | 19.3 | Nc1nc(Nc2cccc(C(F)(F)F)c2)c2cc(CCc3ccccn3)[nH]c2n1 | 1.09 | 3.4 | Ratio IC50 [21]: 1.5 |

The next lines start with the molecule.

| Compound | IC50 [1] [µM] | Ratio IC50 [2] | IC50 [3] [µM] | IC50 [4] [µM] | IC50 [6] [µM] | IC50 (Chorioallantoic membrane [5]) [µM] | IC50 (A-431 [7]) [µM] | other results |
| --- | --- | --- | --- | --- | --- | --- | --- | --- |
| C#Cc1cccc(Nc2nc(NC(=O)C(C)(C)C)nc3[nH]c(CCc4ccccn4)cc23)c1 | 430 | 5 | 126 | 156 | > 200 | 3.2 | 29.9 |  |
| CN(Cc1cnc2nc(N)nc(N)c2n1)c1ccc(C(=O)N[C@@H](CCC(=O)O)C(=O)O)cc1 |  |  |  |  |  |  |  | inhibition (B16-F10 [9]): Active; inhibition (B16-F10 [10]): Active; inhibition (B16-F10 [11]): Active; inhibition (B16-F10 [12]): Active |
| Nc1nc(Nc2ccc(F)c(Br)c2)c2cc(CCc3ccccn3)[nH]c2n1 | > 500 | 5 | 24.1 | 93.6 | 85.9 | 0.07 | 12.2 | Activity (Mus musculus [13]): Non-toxic; inhibition (B16-F10 [14]): Active; Activity (Mus musculus [15]): Toxic; MTD [16]: 12.5 mg/kg; Activity (Mus musculus [17]): 1%; inhibition (B16-F10 [18]): Active; inhibition (B16-F10 [19]): Active; inhibition (B16-F10 [20]): Active; Ratio IC50 [21]: 2.4; Ratio IC50 (Chorioallantoic membrane [22]): 1.2 |
| CC(C)(C)C(=O)Nc1nc(Nc2ccc(F)c(Cl)c2)c2cc(CCc3ccccn3)[nH]c2n1 | > 500 |  | 89.3 | > 200 | 16.3 | 2 | 2.6 |  |
| CC(C)(C)C(=O)Nc1nc(Nc2ccc(F)c(Br)c2)c2cc(CCc3ccccn3)[nH]c2n1 | 89.7 |  | > 200 | > 200 | 5.4 | 0.9 | 1 | Ratio IC50 (Chorioallantoic membrane [23]): 10 |
| CC(C)(C)C(=O)Nc1nc(Nc2cccc(C(F)(F)F)c2)c2cc(CCc3ccccn3)[nH]c2n1 | > 500 | 5 | 16.7 | 130 | 12.8 | 1.6 | 2.9 | Ratio IC50 [21]: 1.5 |
